Data as given in publication PMC7392586 (Circulation, 2020).
Where “and” joins values, the source holds several entries; their conditions need not be identical. Equal entries are not always repeated. Where two headings read alike, the source gives them in different places.

Key:
[1] = test system: ADP-induced platelet aggregation in platelet-rich plasma; assay: Light transmittance aggregometry; format: in vivo, human; conditions: for %IPA using LTA with ADP 20 µmol/L: at 30 minutes (primary endpoint), mean±SD
[2] = test system: platelet reactivity index; conditions: CANTIC study; cited from earlier work
[3] = test system: platelet reactivity (P2Y12 reaction units); conditions: cited from earlier work; for HRPR (VerifyNow, cutoff PRU >208): 15 STEMI patients pretreated with ticagrelor
[4] = test system: ADP-induced platelet aggregation in whole blood; assay: Multiple electrode aggregometry; format: in vivo, human; conditions: % of patients
How it was run: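 STEMI patients not previously given a P2Y12 inhibitor. Hirudin-anticoagulated whole blood drawn at baseline and at 15 min, 30 min, 1, 2, 3 and 4–6 h after the study drug (bolus completion or oral ingestion); done at 2 centres. Blood diluted 1:2 in 0.9% NaCl, ADP-stimulated, aggregation recorded 6 min; AUC units. High residual reactivity: >46 U; percent of patients.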

platelet function = conditions: 16 cardiac arrest survivors with STEMI, cited from earlier work
platelet inhibition = conditions: pharmacodynamic data on cangrelor; cited from earlier work
[5] = test system: ADP-induced platelet aggregation in whole blood; conditions: cited from earlier work; for mean platelet inhibition before the end of infusion / patients achieving 100% platelet inhibition: part 2 of the trial; for mean platelet inhibition before the end of infusion: cangrelor 4 μg/kg/min

In the case of CC(=O)Oc1cc2c(s1)CCN(C(C(=O)C1CC1)c1ccccc1F)C2 (stereo not shown) [Integral Prasugrel, Prasugrel], the “%IPA using LTA with ADP 20 µmol/L” value [1] is reported as 6.3±11.4%.

For CC(=O)Oc1cc2c(s1)CCN(C(C(=O)C1CC1)c1ccccc1F)C2 (stereo not shown) [Chewed Prasugrel, Prasugrel], the “%IPA using LTA with ADP 20 µmol/L” value [1] was 10.5±11.0%.

In the case of CCCCS(=O)(=O)N[C@@H](Cc1ccc(OCCCCC2CCNCC2)cc1)C(=O)O [Tirofiban], the “%IPA using LTA with ADP 20 µmol/L” value [1] is reported as 95.0±8.9% and 95.0±9.0% and the “HRPR rates (platelet aggregation >59% at LTA after ADP 20 µmol/L)” value ([1]; during drug infusion / within the first 2 hours) is reported as “No patient”.

For CSCCNc1nc(SCCC(F)(F)F)nc2c1ncn2[C@@H]1O[C@H](COP(=O)(O)OP(=O)(O)C(Cl)(Cl)P(=O)(O)O)[C@@H](O)[C@H]1O [Cangrelor], the “%IPA using LTA with ADP 20 µmol/L” value [1] is listed as 34.1±22.5%, the “nonresponders at vasodilator-stimulated phosphoprotein assay during drug infusion” value [2] is listed as 3 out of 22 and the “patients with PRU higher than 208 U during drug infusion” value ([3]; CANTIC study) is listed as “No patient”. For the same molecule, the “HRPR (VerifyNow, cutoff PRU >208)” value ([3]; at 15 minutes) was 6.7%, the “HRPR (VerifyNow, cutoff PRU >208)” value ([3]; at 1 hour) was 0% and the “HRPR rate (VerifyNow, cutoff PRU >208)” value ([3]; at the time of balloon inflation, 50 STEMI patients) was 10%. The “High residual platelet reactivity: AUC>46 using ADPtest (Multiplate)” value (shortened to “High residual platelet reactivity”) ([4]; at 15 minutes) was 8.6%, the “High residual platelet reactivity” value ([4]; at 30 minutes) was “≈ 14%” and the “High residual platelet reactivity” value ([4]; at 2 hours) was “≈ 14%”. For the same molecule, the “platelet function, median (Multiplate Analyzer)” value (platelet function; targeted temperature management, interquartile range 10 to 25) was 18 U, the “HRPR (Multiplate Analyzer, <46 U cutoff)” value (platelet function) was “none had HRPR” and the “degree of platelet inhibition” value (platelet inhibition) was greater than 80%. The “mean IPA” value ([5]; infusion 4 μg/kg/min for up to 69 hours, at 24 hours, 14 patients with unstable angina or non–Q-wave MI, whole blood impedance aggregometry, ADP 3 μmol/L) was 98.7±2.1%, the “mean %IPA” value ([5]; infusion at 4 μg/kg/min, elective or urgent PCI, impedance aggregometry in heparinized blood, ADP 3 μmol/L) was 99% and the “mean platelet inhibition before the end of infusion” value [5] was 100%. For the same molecule, the “patients achieving 100% platelet inhibition” value [5] was 95%.

B1: abciximab (antibody, chains of the INN, looked up, V domains shown)
VH: EVQLQQSGTVLARPGASVKMSCEASGYTFTNYWMHWVKQRPGQGLEWIGAIYPGNSDTSYIQKFKGKAKLTAVTSTTSVYMELSSLTNEDSAVYYCTLYDGYYVFAYWGQGTLVTVSA
VL: EIVLTQSPVTLSVTPGDSVSLSCRASRDISNNLHWFQQTSHESPRLLIKYASQSMSGIPSRFSGSGSGTDFTLSINSVETEDFGMYFCQQTNSWPYTFGGGTKLEIK
modifications: Fab
In the case of B1, the “mean platelet inhibition before the end of infusion” value [5] is given as 100% and the “patients achieving 100% platelet inhibition” value [5] is given as 100%.
